Reference: ChEMBL document CHEMBL2203116, “Synthesis and evaluation of novel carbon-11 labeled oxopurine analogues for positron emission tomography imaging of translocator protein (18 kDa) in peripheral organs” (J Med Chem, 2011)

Legend:
Lung [1] = assay: Drug uptake in Sprague-Dawley rat lung at 0.15 nmol, iv pretreated with unlabeled (R)-PK11195 by PET scanning; format: ADME, organism-based; conditions: in vivo
In short: (§1)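 Male Sprague-Dawley rats (6–8 weeks old), isoflurane-anesthetized, prone. ROIs on lung, heart, kidney, liver, small intestine and cardiac blood pool. Uptake decay-corrected to injection time and expressed as SUV (body-weight normalized). n = 4, mean ± SD.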

Heart = assay: Drug uptake in Sprague-Dawley rat heart at 0.15 nmol, iv up to 30 mins by PET scanning; format: ADME, organism-based; conditions: in vivo, 0.5 h
In short: (§2)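 Isoflurane-anesthetized male Sprague-Dawley rats lay prone and received an iv bolus of [11C]radioligand in 200 μL. 3D list-mode emission scans ran 30 min from injection. Regions of interest were drawn on the organs and cardiac blood pool. Uptake was decay-corrected to injection time and expressed as SUV (normalized to injected radioactivity and body weight). Values are mean of n = 4.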

Blood [2] = assay: Biodistribution in LPS-treated Sprague-Dawley rat blood at 0.19 nmol, iv by gamma counting; format: ADME, organism-based; conditions: in vivo
In short: (§3)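 Male Sprague-Dawley rats were given intratracheal LPS (E. coli O127:B8, 5.0 mg/kg in 50 μL saline) or 50 μL saline vehicle 24 h before tracer. [11C]Radioligand (16 MBq/200 μL, 0.19 nmol) in saline was injected via the tail vein. Rats were killed at 30 min (n = 4 per group). Tissues were weighed and gamma-counted, expressed as decay-corrected %ID/g.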

Blood [3] = assay: Drug uptake in Sprague-Dawley rat cardiac blood pool at 0.15 nmol, iv up to 30 mins by PET scanning; format: ADME, organism-based; conditions: in vivo, 0.5 h; in short: as §2
Lung [4] = assay: Drug uptake in Sprague-Dawley rat lung at 0.15 nmol, iv after 2 mins by PET scanning; format: ADME, organism-based; conditions: in vivo; in short: as §1
Liver [5] = assay: Drug uptake in Sprague-Dawley rat liver at 0.15 nmol, iv up to 30 mins by PET scanning; format: ADME, organism-based; conditions: in vivo, 0.5 h; in short: as §1
Lung [6] = assay: Drug uptake in Sprague-Dawley rat lung at 0.15 nmol, iv after 30 mins by PET scanning; format: ADME, organism-based; conditions: in vivo, 0.5 h; in short: as §1
Kidney = assay: Drug uptake in Sprague-Dawley rat kidney at 0.15 nmol, iv pretreated with unlabeled (R)-PK11195 by PET scanning; format: ADME, organism-based; conditions: in vivo; in short: as §1
Adrenal = assay: Biodistribution in Sprague-Dawley rat adrenal at 0.19 nmol, iv by gamma counting; format: ADME, organism-based, Adrenal tissue; conditions: in vivo; in short: as §3
Muscle tissue = assay: Biodistribution in LPS-treated Sprague-Dawley rat muscle at 0.19 nmol, iv by gamma counting; format: ADME, organism-based; conditions: in vivo; in short: as §3
Liver [7] = assay: Drug uptake in Sprague-Dawley rat liver at 0.15 nmol, iv pretreated with unlabeled (R)-PK11195 measured after 27.5 mins by PET scanning relative to control; format: ADME, organism-based; conditions: in vivo
In short: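 Male Sprague-Dawley rats, 6-8 weeks old, under isoflurane, prone. An unlabeled TSPO blocking ligand (3.0 mg/kg) was injected 1 min before the iv radioligand (16-18 MBq/200 μL). A liver ROI was decay-corrected and expressed as SUV normalized to injected activity and body weight. The 27.5-min value was compared with unblocked controls; n = 4.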

Blood [8] = assay: Drug uptake in Sprague-Dawley rat cardiac blood pool at 0.15 nmol, iv after 2 mins by PET scanning; format: ADME, organism-based; conditions: in vivo; in short: as §2
[9] = Metabolic stability in Sprague-Dawley rat liver assessed as unchanged compound at 0.32 nmol, iv after 30 mins by analytical radio- HPLC; format: ADME, organism-based; conditions: read-out: Stability

Drug uptake (Lung [1]): Not Active
Drug uptake (Heart): Active
Drug uptake (Blood [2]): 0.08 % ID/g
Drug uptake (Blood [3]): Active
SUV (Lung [4]): 3.4
Drug uptake (Liver [5]): Active
Drug uptake (Lung [6]): Active
Drug uptake (Kidney): Not Active
Drug uptake (Adrenal): 7.49 % ID/g
Drug uptake (Muscle tissue): 0.1 % ID/g
fold change (FC) (Liver [7]): 1.5
SUV (Blood [8]): 3
remaining at 0.5 h [9]: 43.6%
Structure (SMILES): CCN(Cc1ccncc1)C(=O)Cn1c(=O)n([11CH3])c2cnc(-c3ccccc3)nc21
